What was measured:
RPMI-8226 [1] = experiment: Ratio of compound IC50 to F-Cpd5 IC50 for human RPMI8226 cells; assay type: functional, cell-based
MCF7 [2] = experiment: Ratio of compound IC50 to F-Cpd5 IC50 for human MCF7 cells; assay type: functional, cell-based
RPMI-8226 [3] = experiment: Cytotoxicity against human RPMI8226 cells after 72 hrs by MTT assay; assay type: functional, cell-based; details: RPMI-8226, 72 h
Summary of the method: (§1)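 RPMI 8226, MCF-7, LMTK and primary mouse fibroblasts (PMF) were seeded at ~2000 cells per well and preincubated 24 h at 37 °C, 5% CO2, in IMDM or RPMI 1640. Compounds were then added and cells incubated a further 72 h. Viable cells were quantified by MTT colorimetric assay, and the concentration giving 50% growth inhibition (IC50) was derived. Values are mean ± SD of at least three independent experiments.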

MCF7 [4] = experiment: Cytotoxicity against human MCF7 cells after 72 hrs by MTT assay; assay type: functional, cell-based; details: MCF7, 72 h; summary of the method: as §1
[5] = Cytotoxicity against mouse LMTK cells after 72 hrs by MTT assay; assay type: cell-based; details: L-M(TK-); summary of the method: as §1
[6] = Cytotoxicity against PMF after 72 hrs by MTT assay; parameters: species or system Mus musculus; summary of the method: as §1
MCF7 [7] = experiment: Ratio of IC50 for human MCF7 cellss to IC50 for human RPMI8226 cells; assay type: functional
Salmonella typhimurium [8] = experiment: Reduction of spontaneous mutagenesis in histidine-dependent Salmonella Typhimurium TA102 harboring histidine operon mutant assessed as concentration required to suppress 100% to 50% mutagenesis after 48 hrs by Ames test; assay type: functional, organism-based, Salmonella enterica subsp. enterica serovar Typhimurium; details: Salmonella enterica, TA102, 48 h
Summary of the method: (§2)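 S. typhimurium TA102 Ames test without metabolic activation. Single colony grown 15 h at 37 °C with shaking in LB with ampicillin (50 µg/ml) and tetracycline (2 µg/ml). Overnight culture mixed with compound at varied concentrations, with or without 3 mM H2O2, in 0.6% top agar at 42 °C. Poured onto minimal 0.2% glucose plates, incubated 48 h at 37 °C, revertants counted. Untreated revertant count set as 100%. At least three independent experiments.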

Salmonella typhimurium [9] = experiment: Reduction of spontaneous mutagenesis in histidine-dependent Salmonella Typhimurium TA102 harboring histidine operon mutant assessed as inhibition of H2O2-induced formation of mutants from 100% to 50% of revertants after 48 hrs by Ames test; assay type: functional, organism-based, Salmonella enterica subsp. enterica serovar Typhimurium; details: Salmonella enterica, TA102, 48 h; summary of the method: as §2
Salmonella typhimurium [10] = experiment: Reduction of spontaneous mutagenesis in histidine-dependent Salmonella Typhimurium TA102 harboring histidine operon mutant assessed as inhibition of H2O2-induced formation of mutants from 150% to 100% of revertants after 48 hrs by Ames test; assay type: functional, organism-based, Salmonella enterica subsp. enterica serovar Typhimurium; details: Salmonella enterica, TA102, 48 h; summary of the method: as §2
[11] = Cytotoxicity against PMF at 25 ug/ml after 72 hrs by MTT assay; details: mouse, PMF cells; read-out: INH
Summary of the method: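 Cells (~2000 per well) were preincubated 24 h at 37 °C, 5% CO2, in IMDM or RPMI 1640, then exposed to compound for 72 h with MTT read-out. Where cytotoxicity was low, percent growth inhibition at the highest concentration tested was recorded instead of an IC50. Values are mean ± SD of at least three independent experiments.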

[12] = Cytotoxicity against mouse LMTK cells at 30 uM after 72 hrs by MTT assay; assay type: cell-based
[13] = Cytotoxicity against PMF at 25 ug/ml after 72 hrs by MTT assay; details: mouse

Structure (SMILES)	Ratio IC50 (RPMI-8226 [1])	Ratio IC50 (MCF7 [2])	IC50 (RPMI-8226 [3]) [µM]	IC50 (MCF7 [4]) [µM]	IC50 [5] [µM]	IC50 [6] [µM]	Ratio IC50 (MCF7 [7])	IC50 (Salmonella typhimurium [8]) [µM]	IC50 (Salmonella typhimurium [9]) [µM]	IC50 (Salmonella typhimurium [10]) [µM]	cytotoxicity at 72 h, 25 ug/ml [11] [%]	Activity [12] [%]	activity at 25 ug/ml [13] [%]
O=C1C(F)=C(Nc2ccccc2)C(=O)c2c(F)c(F)c(F)c(F)c21	2	2	–	–	–	–	–	–	–	–	–	–	–
CCNC1=C(F)C(=O)c2c(F)c(F)c(F)c(F)c2C1=O	2	2	–	–	–	–	–	–	–	–	–	–	–
O=C1C(F)=C(NCCO)C(=O)c2c(F)c(F)c(F)c(F)c21	–	13	1.2	5.8	11.7	3.3	4.8	54	44.9	26	–	–	–
COC1=C(F)C(=O)c2c(F)c(F)c(F)c(F)c2C1=O	–	–	4	26.5	13.7	8.9	–	39	20	2.8	–	–	–
CN(CCO)C1=C(F)C(=O)c2c(F)c(F)c(F)c(F)c2C1=O	–	13	5.6	2.4	44.5	24.9	–	37.6	30.2	3.4	–	–	–
CCN(CC)C1=C(F)C(=O)c2c(F)c(F)c(F)c(F)c2C1=O	2	2	–	–	–	–	–	–	–	–	–	–	–
CC(C)(C)NC1=C(F)C(=O)c2c(F)c(F)c(F)c(F)c2C1=O	2	2	–	–	–	–	–	–	–	–	–	–	–
O=C1C(F)=C(N(CCO)CCO)C(=O)c2c(F)c(F)c(F)c(F)c21	–	13	5.1	7.5	52.7	34	–	275	45.3	2.9	–	–	–
COC1=C(OC)C(=O)c2c(F)c(F)c(F)c(F)c2C1=O	–	13	0.96	6	8.6	18.9	6	198	53.8	38.3	–	–	–
O=C1C=C(SCCO)C(=O)c2c(F)c(F)c(F)c(F)c21	5.3	–	2.9	12.8	25	30	–	26.1	23.5	12.7	–	–	–
O=C1C(F)=C(N2CCOCC2)C(=O)c2c(F)c(F)c(F)c(F)c21	–	13	6	5.7	30	–	–	131	169	54	45	50	45

Reference: ChEMBL document CHEMBL1641594, “Cytotoxicity of new polyfluorinated 1,4-naphtoquinones with diverse substituents in the quinone moiety” (Bioorg Med Chem, 2011)
